Broadly, the IC50 is the concentration at which inhibition is half-maximal. By Cmax is commonly meant the peak of the concentration-time curve. The AUC(0-inf) is the area under the concentration-time curve extrapolated to infinity. Read a low AUC(0-inf) as low exposure. The term half-life denotes how long it takes for the measured level to halve. High values mean slow loss, low ones fast loss. In general, clearance refers to the volume of plasma or blood freed of the substance per unit of time. The low end stands for inefficient removal, the high end for efficient removal.

Data set [1] deals with Phosphatidylinositol 4,5-bisphosphate 3-kinase catalytic subunit gamma isoform (Homo sapiens, UniProt P48736). Put plainly: Inhibition of recombinant PI3Kgamma. An outline of the steps: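 Luminescence kinase assay with recombinant PI3K p120 gamma (250-500 ng/well), ambient temperature, in 20 mM Tris pH 7.4, 4 mM MgCl2, 10 mM NaCl, 50 µM PIP2 substrate. Compound added in DMSO at 100 to 0.001 µM final. ATP added from a 3 µM stock. Stopped after 90 min with Kinase-Glo and read by luminescence. IC50 from nonlinear curve fit.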

A short description of data set [2]: Plasma concentration in Sprague-Dawley rat at 0.5 mg/kg, iv. The class given is ADME, organism-based. On the set-up: dose 0.5 mg/kg, route intravenous. In short, it runs like this: (§1)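 Male Sprague-Dawley rats (200-250 g, N = 5 per dose) were given a single iv tail bolus of 0.5 or 5 mg/kg in aqueous 9.5% Captisol. Jugular-catheter blood was drawn at 5, 15, 30 min and 1, 2, 4, 6, 8, 24 h. Plasma was acetonitrile-extracted and quantified by LC/MS/MS (calibration 1-10 000 ng/mL). Parameters were derived noncompartmentally, with CL = dose/AUC(0-inf) and Vdss = CL × MRT.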

Data set [3] is described as follows: Plasma concentration in Sprague-Dawley rat at 5.0 mg/kg, iv. The class given is ADME, organism-based. On the set-up: dose 5 mg/kg, route intravenous. An outline of the steps:
as §1

Data set [4] in a line: Cmax in Sprague-Dawley rat at 0.5 mg/kg, iv. On the set-up: dose 0.5 mg/kg, route intravenous. The settings on record: in vivo. The class given is ADME, organism-based. An outline of the steps: as §1
The nature of data set [5]: Cmax in Sprague-Dawley rat at 5.0 mg/kg, iv. On the set-up: dose 5 mg/kg, route intravenous. Type of data set: ADME, organism-based. The settings on record: in vivo. An outline of the steps: as §1
Data set [6] in a line: AUC (0 to infinity) in Sprague-Dawley rat at 0.5 mg/kg, iv. Type of data set: ADME, organism-based. On the set-up: time infinity, dose 0.5 mg/kg, route intravenous. The settings on record: plasma. An outline of the steps:
(§2)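 Male Sprague-Dawley rats (200-250 g, N = 5 per dose) given a single iv tail bolus in aqueous 9.5% Captisol. Serial plasma was taken via jugular catheter from 5 min to 24 h. Samples were acetonitrile-extracted with internal standard and quantified by LC/MS/MS (calibration 1-10 000 ng/mL). AUC(0-inf) came from noncompartmental analysis.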

A short description of data set [7]: AUC (0 to infinity) in Sprague-Dawley rat at 5.0 mg/kg, iv. The settings on record: plasma. The class given is ADME, organism-based. Also noted: time infinity, dose 5 mg/kg, route intravenous. In short, it runs like this: as §2
Data set [8] is described as follows: Half life in Sprague-Dawley rat at 0.5 mg/kg, iv. The class given is ADME, organism-based. Also noted: dose 0.5 mg/kg, route intravenous. The settings on record: in vivo. An outline of the steps:
as §1

Data set [9] can be described thus: Half life in Sprague-Dawley rat at 5.0 mg/kg, iv. Type of data set: ADME, organism-based. On the set-up: dose 5 mg/kg, route intravenous. The settings on record: in vivo. In short, it runs like this: as §1
The nature of data set [10]: Clearance in Sprague-Dawley rat at 0.5 mg/kg, iv. The settings on record: in vivo. Type of data set: ADME, organism-based. On the set-up: dose 0.5 mg/kg, route intravenous. In short, it runs like this: as §1
Data set [11] in a line: Clearance in Sprague-Dawley rat at 5.0 mg/kg, iv. The settings on record: in vivo. Type of data set: ADME, organism-based. On the set-up: dose 5 mg/kg, route intravenous. In short, it runs like this:
as §1

Data set [12] is described as follows: Volume of distribution at steady state in Sprague-Dawley rat at 0.5 mg/kg, iv. The class given is ADME, organism-based. On the set-up: dose 0.5 mg/kg, route intravenous. The settings on record: in vivo, read-out: Vdss. In short, it runs like this: as §1
The nature of data set [13]: Volume of distribution at steady state in Sprague-Dawley rat at 5.0 mg/kg, iv. Type of data set: ADME, organism-based. Also noted: dose 5 mg/kg, route intravenous. The settings on record: in vivo, read-out: Vdss. In short, it runs like this: as §1
Data set [14] has as its system HUVEC. Put plainly: Inhibition of VEGF-induced VE-cadherin phosphorylation in HUVEC cells by Western blot at 10 uM. The settings on record: Homo sapiens. Type of data set: cell-based. An outline of the steps: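 Serum-starved HUVECs were pretreated for 15 min with compound (0.125-10 µM) or vehicle, then given 20 ng/mL recombinant VEGF for 5 min. RIPA lysates were loaded at equal protein (BCA, with β-actin as loading control) on SDS-PAGE. Blots were probed for phospho-VE-cadherin, stripped, and reprobed for total VE-cadherin.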
Background: A western blot detects proteins with antibodies after separation by electrophoresis.

Data set [15] concerns the target Serine/threonine-protein kinase mTOR (Homo sapiens) (UniProt P42345). The data set can be described thus: Inhibition of VEGF-induced phosphorylation of mTOR at 10 uM. An outline of the steps: (§3)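 HUVECs (passage 2-4) were serum-starved for 4 h in EBM-2, then exposed for 10 min to 20 ng/mL recombinant human VEGF with or without 10 µM compound in DMSO. Cells were PBS-rinsed and lysed in RIPA, and lysates were normalized by BCA. Samples were screened externally by Western-blot-based antibody panels covering 73 phosphorylated kinases.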

The target of data set [16] is Ribosomal protein S6 kinase beta-1 (Homo sapiens) (UniProt P23443). The data set can be described thus: Inhibition of VEGF-induced phosphorylation of p70S6 at 10 uM. In short, it runs like this:
as §3

The target of data set [17] is RAC-alpha serine/threonine-protein kinase (Homo sapiens) (UniProt P31749). Put plainly: Inhibition of FGF-induced AKT phosphorylation in HUVEC cells by Western blot at 10 uM. The class given is cell-based. An outline of the steps: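 Serum-starved HUVECs were pretreated for 15 min with compound (0.125-10 µM) or vehicle, then stimulated for 5 min with 20 ng/mL recombinant bFGF. Cells were lysed in RIPA, protein was normalized by BCA, and lysates were run on SDS-PAGE. Blots were probed for phospho-Akt, stripped, and reprobed for total Akt.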

The structures appear in SMILES notation. The source made the active and inactive calls. The rule behind the calls is not given here.

RAC-alpha serine/threonine-protein kinase (Homo sapiens), sequence (P31749 whole entry): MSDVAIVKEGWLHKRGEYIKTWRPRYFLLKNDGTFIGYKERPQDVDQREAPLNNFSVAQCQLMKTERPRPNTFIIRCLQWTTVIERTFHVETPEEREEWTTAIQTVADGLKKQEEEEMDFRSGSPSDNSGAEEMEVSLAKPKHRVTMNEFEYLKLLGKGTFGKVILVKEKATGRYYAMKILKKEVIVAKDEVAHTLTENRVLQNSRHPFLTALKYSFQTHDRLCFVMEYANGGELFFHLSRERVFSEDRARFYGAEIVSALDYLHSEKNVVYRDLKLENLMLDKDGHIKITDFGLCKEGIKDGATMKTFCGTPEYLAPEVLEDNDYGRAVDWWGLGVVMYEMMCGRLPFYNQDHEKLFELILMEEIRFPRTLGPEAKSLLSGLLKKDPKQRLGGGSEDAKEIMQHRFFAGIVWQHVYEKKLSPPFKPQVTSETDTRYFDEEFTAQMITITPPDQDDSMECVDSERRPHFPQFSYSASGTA
Ribosomal protein S6 kinase beta-1 (Homo sapiens), sequence (P23443 whole entry, looked up): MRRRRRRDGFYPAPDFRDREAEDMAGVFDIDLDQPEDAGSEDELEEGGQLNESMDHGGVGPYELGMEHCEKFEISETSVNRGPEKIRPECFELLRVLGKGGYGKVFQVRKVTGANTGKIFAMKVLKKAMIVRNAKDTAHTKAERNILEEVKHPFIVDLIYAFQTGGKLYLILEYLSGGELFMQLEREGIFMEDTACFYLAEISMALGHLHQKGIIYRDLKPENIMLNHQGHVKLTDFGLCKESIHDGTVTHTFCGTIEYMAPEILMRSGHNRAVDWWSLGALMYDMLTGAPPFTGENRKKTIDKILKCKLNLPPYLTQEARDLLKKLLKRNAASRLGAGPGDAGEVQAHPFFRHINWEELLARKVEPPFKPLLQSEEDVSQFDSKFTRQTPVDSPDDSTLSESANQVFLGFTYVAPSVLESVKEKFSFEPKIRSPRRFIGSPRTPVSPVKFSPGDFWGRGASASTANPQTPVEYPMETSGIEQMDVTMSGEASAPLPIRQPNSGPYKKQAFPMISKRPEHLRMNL

Take `Nc1ccc2nc(-c3cccc(O)c3)c(-c3cccc(O)c3)nc2n1`: the result in data set [1] was inactive.
Consider `Nc1ncnc2ncc(-c3ccc(O)c(O)c3)nc12`, for which the IC50 in [1] came out at 1.3 µM.
In the case of `Oc1cccc(-c2nc3nc(NCCCN4CCOCC4)nc(NCCCN4CCOCC4)c3nc2-c2cccc(O)c2)c1`, the result in data set [1] was inactive.
`Nc1nc(N)c2ncc(-c3ccc(O)c(O)c3)nc2n1`: the IC50 in data set [1] was found to be 5.9 µM.
On the same count and under the same terms, to `Oc1cccc(-c2nc3nc(O)nc(O)c3nc2-c2cccc(O)c2)c1` belongs 46 µM.
Regarding `CCOP(=O)(OCC)Oc1cccc(-c2nc3nc(N)nc(N)c3nc2-c2cccc(OP(=O)(OCC)OCC)c2)c1`, the outcome in data set [1] was inactive.
Regarding `Nc1nc(NCCCN2CCOCC2)c2nc(-c3cccc(O)c3)c(-c3cccc(O)c3)nc2n1`, the IC50 in [1] is 51 µM.
The same measure, in the same setting: to `Nc1ncnc2nc(-c3ccc(O)cc3)c(-c3ccc(O)cc3)nc12` belongs 4 µM; to `Nc1nc(N)c2nc(-c3cccc(OCC(O)CO)c3)c(-c3cccc(OCC(O)CO)c3)nc2n1` (stereo unspecified), 32.7 µM; to `Nc1nc(N)c2nc(-c3ccc(O)cc3)cnc2n1`, 1.2 µM.
Regarding `Nc1ccc2nc(-c3ccc(O)cc3)c(-c3ccc(O)cc3)nc2n1`, in [1], the outcome was inactive.
For the molecule `Nc1nc(N)c2nc(-c3cccc(O)c3)c(-c3cccc(O)c3)nc2n1` [TG100-115], the C0 in [2] amounted to 713 ng/mL; in [3], 7730 ng/mL. In addition, the Cmax in [4] was 363 ng/mL; in data set [5] it was 3330 ng/mL. For the same molecule, the AUC(0-inf) in data set [6] is 124 ng·h/mL; in [7] it was 1380 ng·h/mL. Also, the values for the half-life in data set [8] and in data set [9] were 24 min and 48 min, respectively. Besides, the clearance in data set [10] stood at 71 mL/min/kg; in [11], 66 mL/min/kg. In addition, the values for the Vd in data set [12] and in data set [13] were 2.3 L/kg and 4.4 L/kg, respectively. Further, the outcome in data set [14], in [15] and in data set [16] was Active. Also, the Activity result in data set [17] is “Dose-dependent effect”.
As to `Nc1cncc2nc(-c3cccc(O)c3)c(-c3cccc(O)c3)nc12`, the result in [1] was inactive.
For the molecule `Nc1nc(N)c2nc(-c3ccccc3)c(-c3ccccc3)nc2n1`, in [1], the IC50 worked out at 8.5 µM.
Same read-out and setting: to `Nc1nc(N)c2ncc(-c3ccc(O)cc3)nc2n1` belongs 4.7 µM; to `Oc1cccc(-c2nc3cncnc3nc2-c2cccc(O)c2)c1`, 9 µM.
On the same count and under the same terms, under `Nc1ncnc2nc(-c3cccc(O)c3)c(-c3cccc(O)c3)nc12` stands 4 µM; under `Nc1nc(N)c2ncc(-c3cccc(O)c3)nc2n1`, 3 µM.
`Nc1nc(N)c2nc(-c3ccc(O)c(O)c3)cnc2n1`: in data set [1], the IC50 stood at 0.195 µM.
Take `Nc1ncnc2nc(-c3ccc(O)c(O)c3)cnc12`: in data set [1], the IC50 was 5.1 µM.
The same measure, in the same setting: to `Nc1nc(N)c2nc(-c3ccc(O)cc3)c(-c3ccc(O)cc3)nc2n1` belongs 2.7 µM.
As for `CCN(CC)CCOc1cccc(-c2nc3nc(N)nc(N)c3nc2-c2cccc(OCCN(CC)CC)c2)c1`, the result in data set [1] was inactive.
Same read-out and setting: under `Nc1cncc2nc(-c3ccc(O)cc3)c(-c3ccc(O)cc3)nc12` stands “inactive”.
Turning to `Nc1ccc2nc(-c3cccc(O)c3)c(-c3cccc(O)c3)nc2c1`, in data set [1], the IC50 turned out to be 17 µM.
Consider `Nc1ccc2nc(-c3ccc(O)c(O)c3)c(-c3ccc(O)c(O)c3)nc2n1`, for which the result in [1] was inactive.
For `COc1cccc(-c2nc3nc(N)nc(N)c3nc2-c2cccc(OC)c2)c1`, in data set [1], the IC50 stood at 12.6 µM.

These data come from ChEMBL document CHEMBL1148756, “Discovery of 3,3'-(2,4-diaminopteridine-6,7-diyl)diphenol as an isozyme-selective inhibitor of PI3K for the treatment of ischemia reperfusion injury associated with myocardial infarction” (J Med Chem, 2007).
